# Rows were chosen to be rich in hits. Some 2.5% of all compounds tested hit in one or more screens of this group.
# MEKK3 PB1 HTS: raises or lowers MEK5 binding to the human MEKK3 PB1 domain. Q99759. bead-based flow cytometry, Alexa488-MEK5 binding to MEKK3; actives lie on both sides; 0 = blocked by unlabeled MEK5, 100 = vehicle. binding response (% of control), % at 10 µM. 290,000 compounds, 1.4% hits. AID 1529;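 active = binding response more than 3 SD above or below the average of its plate-row segment, actives on both sides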;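 note: Alexa488 bead fluorescence after subtracting the streptavidin-only scavenger bead signal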
# Target sequence (Q99759 whole entry, looked up, the tested form may be a part): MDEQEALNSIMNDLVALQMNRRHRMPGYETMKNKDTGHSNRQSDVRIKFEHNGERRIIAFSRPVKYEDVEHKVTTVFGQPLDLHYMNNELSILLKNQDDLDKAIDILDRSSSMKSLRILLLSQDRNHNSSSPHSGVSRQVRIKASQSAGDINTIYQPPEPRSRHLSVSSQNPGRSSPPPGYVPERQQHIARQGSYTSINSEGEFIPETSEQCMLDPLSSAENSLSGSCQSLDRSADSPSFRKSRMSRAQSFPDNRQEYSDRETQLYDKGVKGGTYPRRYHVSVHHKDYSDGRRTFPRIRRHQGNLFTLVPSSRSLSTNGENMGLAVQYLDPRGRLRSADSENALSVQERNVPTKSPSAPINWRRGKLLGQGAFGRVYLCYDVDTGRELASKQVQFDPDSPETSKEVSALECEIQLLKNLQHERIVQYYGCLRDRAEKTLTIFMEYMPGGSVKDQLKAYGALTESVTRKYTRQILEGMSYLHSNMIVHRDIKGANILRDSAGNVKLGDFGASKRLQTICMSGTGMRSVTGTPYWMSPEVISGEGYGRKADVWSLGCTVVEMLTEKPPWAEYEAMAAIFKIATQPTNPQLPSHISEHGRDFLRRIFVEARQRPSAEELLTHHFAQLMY
# MEKK2wt PB1 HTS: raises or lowers MEK5 binding to wildtype human MEKK2 PB1 domain. Q9Y2U5. bead flow cytometry, Alexa488-MEK5 binding to MEKK2 WT; actives lie on both sides. binding response (% of control), % at 10 µM. 290,000 compounds, 1.1% hits. AID 1531; in the data active = binding response below about 67% or above about 130%
# T cell modulator: modulates CD8 T cell binding to vesicles; 2C CD8+ T cell-vesicle binding, flow cytometry; hits give low values; AID 2052; response (vesicle binding), % at 7 µM; 330,000 compounds, 0.068% hits;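 active = response, share of CD8 T cells binding vesicles, and their 90th percentile fluorescence all below set limits, cut at about 80% in these data, passing the limit was not always enough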;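 note: values below 100% mean blocked vesicle binding to the CD8+ T cells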
#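 System: murine 2C transgenic CD8+ T lymphocytes; also added: QL9-loaded Drosophila micro-vesicles; times: binding 1.5 h at 37 °C; measured by: flow cytometry, PE anti-B7-1 (FL2) versus Alexa647 anti-CD8 (FL8), PFA-fixed; control set: Peptide-free naked vesicles (low) and QL9 vesicles with 0.7% DMSO vehicle (high)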
# UCH37 DUB inh: human UCH37 deubiquitinating enzyme inhibition; purified proteasome/UCH37, Ub-AMC cleavage fluorescence; inhibition, % (concentration not given with the values); 330,000 compounds, 0.33% hits; AID 588478;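 active = mean inhibition over replicate wells above about 20%, limit read from the data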;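 note: 0% = compound-free wells with enzyme and 100% = wells lacking proteasome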
#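 Material: human UCH37 enzyme supplied as purified proteasome complex. Measure: % inhibition of Ub-AMC cleavage fluorescence. Medium: pH 7.4 Tris-HCl (50 mM) with ovalbumin, ATP-MgCl2, DTT. Times: 30 min preincubation with enzyme, 25 min cleavage at room temperature. Detection: AMC fluorescence intensity at 355/460 nm.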
# Rce1 inh: blocks yeast Ras-converting enzyme; Q03530; yeast membranes, quenched prenylated peptide cleavage fluorescence; calls only; 290,000 compounds, 0.27% hits;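 active = fall in fluorescence gain of 50% or more versus controls, with final raw signal at or below 3038400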;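 note: plate controls were neutral control wells for no effect and wells lacking membranes for full effect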
# MEKK2mut PB1 HTS: signal of MEK5 binding to mutant human MEKK2 PB1 domain | bead flow cytometry, Alexa488-MEK5 binding to MEKK2 mutant | percent response, % at 10 µM | 290,000 compounds, 0.35% hits; in the data active = percent response above about 24%, passing the limit was not always enough
# UCH37 reconfirm: reconfirmed inhibitor of human deubiquitinase UCH37 | shares compounds with UCH37 DUB inh | Proteasome-bound UCH37, Ub-AMC cleavage fluorescence | inhibition, % at 20 µM | 480 compounds, 27% hits;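 active = average inhibition over replicates above about 50%, so the earlier screening hit is confirmed, limit read from the data; inactive = the rest, counted as false positives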;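 note: based on cleavage rate fitted by regression over a 30 min kinetic read; 0% = proteasome plus Ub-AMC and 100% = Ub-AMC without proteasome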
# Starred values were filed as active, the others as inactive; i = inactive; x = no result given; [ ] = remark or other dose.
SMILES,MEKK3 PB1 HTS,MEKK2wt PB1 HTS,T cell modulator,UCH37 DUB inh,Rce1 inh,MEKK2mut PB1 HTS,UCH37 reconfirm
Cc1cc(-c2nn(-c3ccccc3F)cc2CN2CCC(C(N)=O)CC2)c(C)s1,99.0,114.0,444.0,0.9,i,7.0,x
COCc1nnc(NS(=O)(=O)c2ccc(F)cc2)s1,101.0,99.0,368.0,-1.6,i,13.0,x
O=C(CNS(=O)(=O)c1ccccc1)NN=Cc1ccccc1[N+](=O)[O-],x,x,x,4.7,x,x,x
Cc1csc(NC(=O)c2c(O)c3c(n(CC(C)C)c2=O)CCCC3)n1,99.0,97.0,312.6,-0.8,i,-2.0,x
O=C1C=C(NCc2ccccc2)c2ccccc2C1=O,98.0,91.0,x,53.1*,i,-8.0,12.3
O=c1[nH]c(=S)[nH]c2c1C(c1ccc(Br)cc1)c1c([nH]c(=S)[nH]c1=O)O2,109.0,100.0,623.3,26.9*,i,7.0,38.3
CC(C)(C)c1cc(C(=O)NN)n(Cc2ccc(F)cc2)n1,108.0,106.0,889.4,3.6,x,-1.0,x
CCCC[n+]1ccn(C2=C([O-])c3ccccc3C(=O)/C2=N\S(=O)(=O)c2ccccc2)c1,108.0,111.0,386.9,41.0*,i,5.0,31.8
C/C(=C\C(=O)C(F)(F)F)Nc1ccc(C(F)(F)F)cc1,97.0,98.0,152.0,46.0*,i,1.0,5.7
Cc1ccc(Cn2ccc(-c3cnc(-c4ccccc4)s3)n2)cc1,103.0,107.0,160.5,-177.1,i,2.0,x
CCN(CC)c1ccc(C=NNC(=O)CN2CCCc3ccccc32)cc1,x,x,x,-73.9,x,x,x
COc1cc(C=NNC(=O)c2ccc(-c3ccccc3)cc2)cc(OC)c1OC,x,x,x,-37.6,x,x,x
Cc1ccc(N/N=C(\C#N)C(=N)N2CCOCC2)cc1,104.0,108.0,263.5,x,i,-1.0,x
Cc1cccc(C)c1NC(=O)COC(=O)c1ccc([N+](=O)[O-])o1,103.0,91.0,548.5,28.7*,x,-8.0,10.6
CCOC(=O)c1c(NC(C)=O)sc2c(O)cccc12,97.0,96.0,224.9,1.7,i,3.0,x
O=C(N=Nc1c(O)[nH]c2ccc([N+](=O)[O-])cc12)c1ccccc1[N+](=O)[O-],90.0,95.0,269.8,61.4*,i,-8.0,13.8
COc1ccc(/C=N/NC(=O)c2ccncc2)cc1OC,100.0,96.0,233.3,x,i,-4.0,x
O=C(NCCN1CCCC1)c1ccc2c(c1)N(Cc1cccc(Cl)c1)C(=O)c1ccccc1S2(=O)=O,99.0,122.0,267.4,1.1,i,12.0,x
O=C(c1cccs1)N1CCN(S(=O)(=O)N2CCOCC2)CC1,106.0,107.0,543.6,35.8*,i,2.0,24.4
O=C(CCCO)NN=Cc1cc(Br)ccc1O,x,x,x,-59.1,x,x,x
CCc1ccc(Nc2n[n+](-c3ccccc3)c(-c3c(Cl)cccc3Cl)s2)cc1,105.0,133.0,172.4,0.3,i,9.0,x
CCCCNC(=O)c1onc(CSc2ccc(Cl)cc2)c1C(=O)NCCCC,97.0,98.0,519.7,35.6*,i,0.0,-4.5
O=C(O)CN1CCN(Cc2ccc(Cl)cc2)C1=O,96.0,97.0,291.1,5.7,i,-3.0,x
COc1ccc(NCC(=O)NN=Cc2ccc3c(c2)OCCO3)cc1,x,x,x,4.4,x,x,x
Cc1ccc(C(=O)ON=Cc2ccc(N3CCCCC3)c([N+](=O)[O-])c2)cc1,x,x,x,40.4*,x,x,-2.2
SMILES,MEKK3 PB1 HTS,MEKK2wt PB1 HTS,T cell modulator,UCH37 DUB inh,Rce1 inh,MEKK2mut PB1 HTS,UCH37 reconfirm
COc1ccccc1NC(=O)Cc1nnc(SCC(=O)Nc2ccccc2F)n1C,100.0,99.0,513.7,0.6,i,2.0,x
CCOc1c(O)ccc(/C=C2\SC(=S)NC2=O)c1[N+](=O)[O-],95.0,95.0,259.0,58.7*,i,-1.0,62.8*
Cc1ccsc1C=NNC(=O)CNC(=O)c1ccc(S(=O)(=O)N2CCOCC2)cc1,x,x,x,3.6,x,x,x
O=C(NN=Cc1ccccc1Cl)c1nc2ccc([N+](=O)[O-])cc2c(=O)[nH]1,x,x,x,12.6,x,x,x
Cc1cc(C)c[n+](C2=C([O-])c3ccccc3C(=O)/C2=N\S(=O)(=O)c2cccs2)c1,103.0,101.0,240.1,27.0*,i,1.0,11.3
CCOC(=O)C1CCN(C(=O)c2ccc(Cl)c(S(=O)(=O)N3CCOCC3)c2)CC1,101.0,101.0,484.1,5.4,i,3.0,x
Cc1cccc(-c2sc(Nc3ccccc3)n[n+]2-c2ccccc2)c1,x,x,711.2,x,x,x,x
O=C1C(Nc2ccccc2)=CC(=NS(=O)(=O)c2cccs2)c2ccccc21,x,x,x,77.6*,x,x,34.2
CC(Oc1ccccc1)C(=O)N=Nc1c(O)[nH]c2ccc([N+](=O)[O-])cc12 (stereo not given),110.0,111.0,247.4,67.0*,i,6.0,45.6
COc1ccc(C=NNC(=O)CCn2cnc(-c3ccccc3)c2-c2ccccc2)cc1,x,x,x,2.6,x,x,x
O=C(Cc1cccs1)NN=C/C(Br)=C/c1ccccc1,x,x,x,5.2,x,x,x
O=C(O)CCCN1C(=O)/C(=C\c2ccc(-c3nc4ccccc4s3)o2)SC1=S,68.0,41.0*[inhibitor],279.0,39.2*,i,-20.0,44.4
CCC(=O)N(CC)C1=C(O)c2ccccc2C(=O)C1=O,103.0,102.0,78.7,37.0*,i,6.0,9.0
CN1CCN(CC(=O)N2c3ccccc3C(C)(c3ccccc3)CC2(C)C)CC1 (stereo not given),109.0,119.0,330.0,1.2,i,15.0,x
O=C1Cc2ccccc2C(=O)N1Cc1cccc(Cl)c1,98.0,96.0,174.3,33.8*,i,-1.0,16.7
Cc1ccc(SC2=C(Sc3ccc(C)cc3)C(=O)c3ccccc3C2=O)cc1,85.0,77.0,82.9,51.6*,i,-11.0,28.8
CCSC1=C(C#N)C2(CCCC2)C(C#N)=C(N)N1,109.0,101.0,188.9,43.2*,i,11.0,13.0
COc1cc(C=NNC(=O)CC(=O)NC2CCCCC2)ccc1O,x,x,x,-6.3,x,x,x
CCCNC(=O)c1nc(C)c(C)nc1C(=O)Nc1cccc(Cl)c1,99.0,101.0,356.5,2.5,i,0.0,x
O=C(Nc1cccnc1)c1cn(-c2ccccc2)nc1-c1cccs1,101.0,104.0,i,0.0,i,0.0,x
O=C(/C=C/c1ccccc1)N/C(=C/c1ccccc1)C(=O)N1CCOCC1,105.0,102.0,195.0,44.6*,i,-1.0,3.5
COc1ccc(-c2cc(C(F)(F)F)nc(N3CCOCC3)n2)cc1,100.0,102.0,379.3,-20.1,i,8.0,x
Cc1nn(-c2ccccc2)c(N2CCCC2)c1C=NNC(=S)Nc1ccccc1C(F)(F)F,x,x,x,0.5,x,x,x
CC(C)[n+]1ccn(C2=C([O-])c3ccccc3C(=O)/C2=N\S(=O)(=O)c2ccccc2)c1,63.0,69.0,80.1,39.5*,i,-21.0,22.8
COc1cccc(CN2CCCC(C(=O)N3CCCCC3)C2)c1 (stereo not given),111.0,108.0,651.2,1.0,i,11.0,x
COc1ccc(CC(C)=NNS(=O)(=O)c2ccc(Br)cc2)cc1,x,x,x,2.9,x,x,x

# Compound activity (PubChem)
